Assays:
[1] = molecular target: RAC-alpha serine/threonine-protein kinase (Homo sapiens, UniProt P31749); test: Inhibition of AKT1
How it was run: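 AKT1 enzyme IC50 from the standard high-throughput AKT enzyme assay.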

[2] = Inhibition of AKT-mediated GSK3-beta phosphorylation in human BT474 cells by mechanistic assay; type: cell-based; settings: BT-474
How it was run: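 Cellular mechanistic assay in BT474 cells measuring inhibition of GSK3β phosphorylation, reported as IC50.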

[3] = tested on: LNCaP; test: Cytotoxicity against human LNCAP cells; type: functional, cell-based
How it was run: (§1)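 Inhibition of cell proliferation, reported as IC50. AKT-sensitive lines were BT474 and LNCaP; HFF was the non-tumour-derived line.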

[4] = tested on: BT-474; test: Cytotoxicity against human BT474 cells; type: functional, cell-based; how it was run: as §1
[5] = tested on: HFF; test: Cytotoxicity against human HFF cells; type: cell-based; how it was run: as §1
[6] = molecular target: RAC-gamma serine/threonine-protein kinase (Homo sapiens, UniProt Q9Y243); test: Inhibition of AKT3
[7] = molecular target: MAP kinase-activated protein kinase 2 (Homo sapiens, UniProt P49137); test: Inhibition of MAPKAPK2
[8] = molecular target: Glycogen synthase kinase-3 beta (Homo sapiens, UniProt P49841); test: Inhibition of GSK3-beta
[9] = molecular target: Serine/threonine-protein kinase pim-1 (Homo sapiens, UniProt P11309); test: Inhibition of PIM1
[10] = tested on: Mus musculus; test: Inhibition of GSK3-beta phosphorylation in human BT474 xenografted ip dosed mouse after 4 hrs administered once relative to control; type: functional, organism-based
How it was run: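 BT474 tumour-bearing xenograft mice received a single ip injection at 6.25, 12.5 or 25 mg/kg. Vehicle was 5% dextrose, pH 4.0. Tumours were harvested 4 h post-dose and pGSK3β levels compared with the vehicle group.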

[11] = molecular target: Epidermal growth factor receptor (Homo sapiens, UniProt P00533)
[12] = molecular target: Protein kinase C alpha type (Homo sapiens, UniProt P17252); test: Inhibition of PKCalpha
[13] = Clearance in rat at 2 mg/kg, iv after 24 hrs; type: ADME, organism-based; parameters: dose 2 mg/kg, route intravenous; settings: in vivo
How it was run: (§2)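 iv/po crossover pharmacokinetic study in conscious male rats, n = 3. Dosing was 2 mg/kg iv and 10 mg/kg po.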

[14] = Half life in rat at 2 mg/kg, iv after 24 hrs; type: ADME, organism-based; parameters: dose 2 mg/kg, route intravenous; settings: in vivo; how it was run: as §2
[15] = tested on: Rattus norvegicus; test: (§3) AUC (0 to t) in rat at 2 mg/kg, iv after 24 hrs; type: ADME, organism-based, Plasma; parameters: time < 24 hr, dose 2 mg/kg, route intravenous; settings: in vivo, 24 h; how it was run: as §2
[16] = Cmax in rat at 10 mg/kg, po after 24 hrs; type: ADME, organism-based; parameters: dose 10 mg/kg, route oral; settings: in vivo; how it was run: as §2
[17] = Cmax in rat at 2 mg/kg, iv after 24 hrs; type: ADME, organism-based; parameters: dose 2 mg/kg, route intravenous; settings: in vivo; how it was run: as §2
[18] = tested on: Rattus norvegicus; test: (§4) Oral bioavailability in rat at 10 mg/kg after 24 hrs; type: ADME, organism-based; settings: in vivo, 24 h; how it was run: as §2
[19] = tested on: Rattus norvegicus; test: (§5) AUC (0 to t) in rat at 10 mg/kg, po after 24 hrs; type: ADME, organism-based, Plasma; parameters: time < 24 hr, dose 10 mg/kg, route oral; settings: in vivo, 24 h; how it was run: as §2
[20] = as §3; type: ADME, organism-based, Plasma; parameters: time < 24 hr, dose 2 mg/kg, route intravenous; settings: plasma; how it was run: as §2
[21] = as §4; type: ADME, organism-based; settings: in vivo; how it was run: as §2
[22] = as §5; type: ADME, organism-based, Plasma; parameters: time < 24 hr, dose 10 mg/kg, route oral; settings: plasma; how it was run: as §2
[23] = Half life in rat at 10 mg/kg, po after 24 hrs; type: ADME, organism-based; parameters: dose 10 mg/kg, route oral; settings: in vivo; how it was run: as §2

Sequence of RAC-alpha serine/threonine-protein kinase (P31749 whole entry): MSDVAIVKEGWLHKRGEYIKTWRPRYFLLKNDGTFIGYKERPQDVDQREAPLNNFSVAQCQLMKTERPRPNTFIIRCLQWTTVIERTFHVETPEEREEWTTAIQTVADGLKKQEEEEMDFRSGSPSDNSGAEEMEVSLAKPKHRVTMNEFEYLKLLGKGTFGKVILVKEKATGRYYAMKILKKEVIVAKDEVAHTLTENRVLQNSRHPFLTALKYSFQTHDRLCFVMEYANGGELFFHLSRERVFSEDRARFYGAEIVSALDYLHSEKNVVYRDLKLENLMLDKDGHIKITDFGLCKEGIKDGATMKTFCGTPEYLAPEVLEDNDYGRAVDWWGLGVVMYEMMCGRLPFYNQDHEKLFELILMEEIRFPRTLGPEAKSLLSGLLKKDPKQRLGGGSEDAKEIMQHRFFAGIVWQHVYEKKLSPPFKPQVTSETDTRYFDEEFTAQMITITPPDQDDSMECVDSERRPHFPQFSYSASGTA
Sequence of RAC-gamma serine/threonine-protein kinase (Q9Y243 whole entry): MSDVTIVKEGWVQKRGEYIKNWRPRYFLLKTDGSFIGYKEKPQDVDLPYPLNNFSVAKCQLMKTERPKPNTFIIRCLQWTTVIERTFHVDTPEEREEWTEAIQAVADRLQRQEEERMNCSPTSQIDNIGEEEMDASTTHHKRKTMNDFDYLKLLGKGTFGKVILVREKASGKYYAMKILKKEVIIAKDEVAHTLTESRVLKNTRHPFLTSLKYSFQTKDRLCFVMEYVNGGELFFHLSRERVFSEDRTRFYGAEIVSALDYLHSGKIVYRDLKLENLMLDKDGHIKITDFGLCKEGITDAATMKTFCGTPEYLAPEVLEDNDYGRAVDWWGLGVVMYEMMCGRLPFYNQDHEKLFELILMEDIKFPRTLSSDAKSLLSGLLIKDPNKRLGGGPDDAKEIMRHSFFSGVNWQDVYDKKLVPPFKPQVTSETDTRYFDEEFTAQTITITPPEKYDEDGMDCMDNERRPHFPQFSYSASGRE
Sequence of Serine/threonine-protein kinase pim-1 (P11309 whole entry): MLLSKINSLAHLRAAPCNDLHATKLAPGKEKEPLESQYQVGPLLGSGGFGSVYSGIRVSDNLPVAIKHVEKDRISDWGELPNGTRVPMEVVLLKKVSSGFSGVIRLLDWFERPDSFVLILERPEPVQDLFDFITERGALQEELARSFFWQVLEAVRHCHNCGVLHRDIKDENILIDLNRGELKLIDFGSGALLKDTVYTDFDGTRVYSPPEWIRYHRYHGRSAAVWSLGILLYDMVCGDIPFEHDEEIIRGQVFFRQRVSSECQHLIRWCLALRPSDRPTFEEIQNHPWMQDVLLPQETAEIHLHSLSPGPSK
Sequence of Glycogen synthase kinase-3 beta (P49841 whole entry): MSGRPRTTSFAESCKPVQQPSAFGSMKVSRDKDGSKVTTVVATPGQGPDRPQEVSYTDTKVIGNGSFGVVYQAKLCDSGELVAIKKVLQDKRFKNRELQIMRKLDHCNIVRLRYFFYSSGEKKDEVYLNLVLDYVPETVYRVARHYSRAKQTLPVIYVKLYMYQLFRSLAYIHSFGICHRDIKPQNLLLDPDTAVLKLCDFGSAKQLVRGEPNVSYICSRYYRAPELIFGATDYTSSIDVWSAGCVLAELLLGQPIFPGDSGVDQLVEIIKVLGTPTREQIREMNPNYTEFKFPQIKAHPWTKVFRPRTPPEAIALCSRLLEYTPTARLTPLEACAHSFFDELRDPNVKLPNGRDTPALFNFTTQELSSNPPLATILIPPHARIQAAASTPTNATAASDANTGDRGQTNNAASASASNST
Sequence of Epidermal growth factor receptor (P00533 whole entry): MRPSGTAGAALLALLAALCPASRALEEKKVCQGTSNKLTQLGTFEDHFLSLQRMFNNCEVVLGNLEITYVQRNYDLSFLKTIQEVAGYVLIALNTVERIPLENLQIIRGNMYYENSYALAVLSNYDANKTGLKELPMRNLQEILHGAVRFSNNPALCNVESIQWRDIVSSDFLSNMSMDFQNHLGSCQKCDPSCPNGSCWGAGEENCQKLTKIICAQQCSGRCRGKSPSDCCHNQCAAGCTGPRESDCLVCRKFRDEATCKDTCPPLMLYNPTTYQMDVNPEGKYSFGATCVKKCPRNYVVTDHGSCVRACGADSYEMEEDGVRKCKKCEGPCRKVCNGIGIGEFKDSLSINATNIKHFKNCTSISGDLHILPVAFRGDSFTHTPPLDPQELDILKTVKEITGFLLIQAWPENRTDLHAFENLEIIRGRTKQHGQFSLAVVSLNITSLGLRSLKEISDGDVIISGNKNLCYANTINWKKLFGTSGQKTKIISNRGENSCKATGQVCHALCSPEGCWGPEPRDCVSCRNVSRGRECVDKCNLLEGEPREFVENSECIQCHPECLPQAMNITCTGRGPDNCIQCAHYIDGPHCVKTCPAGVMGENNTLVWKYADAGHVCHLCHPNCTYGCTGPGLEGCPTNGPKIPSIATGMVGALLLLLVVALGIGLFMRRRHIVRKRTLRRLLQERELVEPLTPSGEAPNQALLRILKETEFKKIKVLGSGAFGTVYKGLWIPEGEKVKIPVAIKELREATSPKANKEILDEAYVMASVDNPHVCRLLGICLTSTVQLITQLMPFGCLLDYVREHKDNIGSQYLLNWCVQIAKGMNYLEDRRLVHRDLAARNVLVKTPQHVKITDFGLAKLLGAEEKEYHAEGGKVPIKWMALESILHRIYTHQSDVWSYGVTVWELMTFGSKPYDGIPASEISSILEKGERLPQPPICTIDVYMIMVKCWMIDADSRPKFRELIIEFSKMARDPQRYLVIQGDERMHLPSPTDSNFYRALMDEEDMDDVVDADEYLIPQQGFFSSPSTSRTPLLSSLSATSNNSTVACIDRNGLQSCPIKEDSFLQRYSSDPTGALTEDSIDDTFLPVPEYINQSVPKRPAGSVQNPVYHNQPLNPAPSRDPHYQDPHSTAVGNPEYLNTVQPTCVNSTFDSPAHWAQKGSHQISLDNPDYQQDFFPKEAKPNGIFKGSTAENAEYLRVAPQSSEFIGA
Sequence of MAP kinase-activated protein kinase 2 (P49137 whole entry): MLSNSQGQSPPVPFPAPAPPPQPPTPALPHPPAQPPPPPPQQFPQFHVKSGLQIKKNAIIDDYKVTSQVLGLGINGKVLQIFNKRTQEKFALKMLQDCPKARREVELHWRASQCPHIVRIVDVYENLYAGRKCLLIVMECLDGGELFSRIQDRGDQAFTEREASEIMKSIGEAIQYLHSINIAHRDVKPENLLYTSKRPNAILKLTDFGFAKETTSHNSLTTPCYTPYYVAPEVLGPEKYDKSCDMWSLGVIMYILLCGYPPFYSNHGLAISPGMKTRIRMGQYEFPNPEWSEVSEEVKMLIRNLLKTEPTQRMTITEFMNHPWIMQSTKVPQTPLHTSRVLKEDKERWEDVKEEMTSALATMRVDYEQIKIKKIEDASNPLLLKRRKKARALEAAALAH

| SMILES | IC50 [1] [nM] | IC50 [2] [nM] | IC50 [3] [nM] | IC50 [4] [nM] | IC50 [5] [nM] | IC50 [6] [nM] | Ki [1] [nM] | other results |
| --- | --- | --- | --- | --- | --- | --- | --- | --- |
| NCC(C(=O)Nc1ccc(-c2ccnc3[nH]ccc23)s1)c1ccccc1 (stereo unspecified) | 3 | 560 | – | – | – | – | – | – |
| NCC(NC(=O)c1ccc(-c2ccnc3[nH]ccc23)s1)c1ccccc1 (stereo unspecified) | 6 | 190 | – | – | – | – | – | – |
| NCCCC(NC(=O)c1cc(Br)c(-c2ccnc3[nH]ccc23)s1)c1ccccc1 (stereo unspecified) | 20 | 4800 | – | – | – | – | – | – |
| NCC(NC(=O)c1ccc(-c2c[nH]c3ncccc23)s1)c1ccccc1 (stereo unspecified) | 16 | 240 | – | – | – | – | – | – |
| NC[C@H](Cc1ccccc1F)NC(=O)c1cc(Br)c(-c2ccnc3[nH]ccc23)s1 | 1 | 220 | 39 | 120 | 260 | 2 | – | – |
| NC[C@H](Cc1ccccc1)NC(=O)c1cc(Br)c(-c2ccnc3[nH]ccc23)s1 | 1 | 100 | 21 | 230 | 90 | 2 | 0.06 | – |
| NC[C@H](Cc1ccncc1)NC(=O)c1cc(Br)c(-c2ccnc3[nH]ccc23)s1 | – | 1900 | 750 | 2300 | 3600 | – | 2 | – |
| NCCC(NC(=O)c1cc(Br)c(-c2ccnc3[nH]ccc23)s1)c1ccccc1 (stereo unspecified) | 8 | 1500 | – | – | – | – | – | – |
| NCC(CNc1ccc(-c2ccnc3[nH]ccc23)s1)c1ccccc1 (stereo unspecified) | 250 | > 10000 | – | – | – | – | – | – |
| CNCC(NC(=O)c1cc(Br)c(-c2ccnc3[nH]ccc23)s1)c1ccccc1 (stereo unspecified) | 3 | 780 | – | – | – | – | – | – |
| NCC(NC(=O)c1cc(-c2cccnc2)c(-c2ccnc3[nH]ccc23)s1)c1ccccc1 (stereo unspecified) | 63 | 6000 | – | – | – | – | – | – |
| NCC(NC(=O)c1cc(C2CC2)c(-c2ccnc3[nH]ccc23)s1)c1ccccc1 (stereo unspecified) | 6 | 800 | – | – | – | – | – | – |
| NCC(NC(=O)c1cc(-c2cn[nH]c2)c(-c2ccnc3[nH]ccc23)s1)c1ccccc1 (stereo unspecified) | 63 | 2500 | – | – | – | – | – | – |
| NC[C@H](CC1CCCCC1)NC(=O)c1cc(Br)c(-c2ccnc3[nH]ccc23)s1 | 1 | 1900 | 440 | 2600 | – | 3 | 0.79 | – |
| NC[C@H](Cc1ccccc1C(F)(F)F)NC(=O)c1cc(Br)c(-c2ccnc3[nH]ccc23)s1 | 3 | 50 | 24 | 60 | 730 | 2 | 0.05 | – |
| NCC(NC(=O)c1cc(-c2ccnc3[nH]ccc23)cs1)c1ccccc1 (stereo unspecified) | 40 | 1000 | – | – | – | – | – | – |
| NCC(NC(=O)c1cc(-c2ccccc2)c(-c2ccnc3[nH]ccc23)s1)c1ccccc1 (stereo unspecified) | 50 | 10000 | – | – | – | – | – | – |
| NC[C@H](Cc1cccc(F)c1)NC(=O)c1cc(Br)c(-c2ccnc3[nH]ccc23)s1 | 1 | 90 | 18 | 240 | 260 | – | 0.03 | IC50 [7]: 2500 nM; IC50 [8]: 20000 nM; IC50 [9]: 794 nM; Activity [10]: Dose-dependent effect; IC50 [11]: 10000 nM; IC50 [12]: 40 nM |

| SMILES | IC50 [1] [nM] | IC50 [2] [nM] | IC50 [3] [nM] | IC50 [4] [nM] | IC50 [5] [nM] | IC50 [6] [nM] | Ki [1] [nM] | other results |
| --- | --- | --- | --- | --- | --- | --- | --- | --- |
| NC[C@@H](Cc1ccccc1)NC(=O)c1cc(Br)c(-c2ccnc3[nH]ccc23)s1 | 32 | 6000 | 2700 | 4500 | 1900 | 40 | 20 | – |
| CC(C)NCC(Cc1ccccc1)NC(=O)c1cc(Br)c(-c2ccnc3[nH]ccc23)s1 (stereo unspecified) | 10 | 2100 | – | – | – | – | – | – |
| NC[C@H](Cc1ccc(F)cc1)NC(=O)c1cc(Br)c(-c2ccnc3[nH]ccc23)s1 | 1 | 180 | 66 | 500 | 490 | 2 | 0.06 | – |
| Cc1cc(C(=O)NC(CN)c2ccccc2)sc1-c1ccnc2[nH]ccc12 (stereo unspecified) | 8 | 120 | – | – | – | – | – | – |
| NCC(C(=O)Nc1cc(Br)c(-c2ccnc3[nH]ccc23)s1)c1ccccc1 (stereo unspecified) | 25 | 4700 | – | – | – | – | – | – |
| NC(CNC(=O)c1cc(Br)c(-c2ccnc3[nH]ccc23)s1)c1ccccc1 (stereo unspecified) | 40 | > 10000 | – | – | – | – | – | – |
| COc1ccc(C[C@@H](CN)NC(=O)c2cc(Br)c(-c3ccnc4[nH]ccc34)s2)cc1 | 3 | 1000 | 720 | 1900 | 890 | 2 | 5 | – |
| CNCC(Cc1ccccc1)NC(=O)c1cc(Br)c(-c2ccnc3[nH]ccc23)s1 (stereo unspecified) | 2 | 260 | – | – | – | – | – | – |
| NC[C@H](Cc1ccc(C(F)(F)F)cc1)NC(=O)c1cc(Br)c(-c2ccnc3[nH]ccc23)s1 | 2 | 2000 | 440 | 1200 | 1300 | 3 | 2 | – |
| CN(C)CC(NC(=O)c1cc(Br)c(-c2ccnc3[nH]ccc23)s1)c1ccccc1 (stereo unspecified) | 20 | > 10000 | – | – | – | – | – | – |
| NCC(Cc1ccccc1)NC(=O)c1cc(Br)c(-c2ccnc3[nH]ccc23)s1 (racemic) | 1 | 80 | 45 | 200 | 410 | 3 | 0.04 | clearance [13]: 49 mL/min/kg; half-life [14]: 3.8 h; AUC [15]: 893 ng·h/mL; Cmax [16]: 248 ng/mL; Cmax [17]: 712 ng/mL; F [18]: 38%; AUC [19]: 664 ng·h/mL |
| NCCNC(=O)c1cc(Br)c(-c2ccnc3[nH]ccc23)s1 | 158 | > 10000 | – | – | – | – | – | – |
| NCC(NC(=O)c1cc(Br)c(-c2ccnc3[nH]ccc23)s1)c1ccccc1 (racemic) | 8 | 500 | 750 | 4000 | 1200 | 20 | 20 | clearance [13]: 16.7 mL/min/kg; half-life [14]: 3.6 h; AUC(0-t) at 24 h [20]: 3250 ng·h/mL; Cmax [16]: 550 ng/mL; Cmax [17]: 1800 ng/mL; bioavailability [21]: 32%; AUC(0-t) at 24 h [22]: 3400 ng·h/mL; half-life [23]: 4.1 h |
| NC[C@H](Cc1cccc(C(F)(F)F)c1)NC(=O)c1cc(Br)c(-c2ccnc3[nH]ccc23)s1 | 1 | 170 | 78 | 60 | 530 | 1 | 0.1 | – |
| NCC(NC(=O)c1cc(-c2c[nH]c3ncccc23)cs1)c1ccccc1 (stereo unspecified) | 25 | 1100 | – | – | – | – | – | – |
| NCC(NCc1ccc(-c2ccnc3[nH]ccc23)s1)c1ccccc1 (stereo unspecified) | 100 | > 10000 | – | – | – | – | – | – |
| CCNCC(Cc1ccccc1)NC(=O)c1cc(Br)c(-c2ccnc3[nH]ccc23)s1 (stereo unspecified) | 4 | 1100 | – | – | – | – | – | – |

Source: ChEMBL document CHEMBL1153968, “Discovery of 5-pyrrolopyridinyl-2-thiophenecarboxamides as potent AKT kinase inhibitors” (Bioorg Med Chem Lett, 2009)
